Measurements from the EternaBench riboswitch data.

System: MS2 coat protein
Assay: apparent Kd, MS2 coat protein; higher = weaker binding; RNA-MaP array; FMN 200 µM where present
In short: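 Stalled E. coli RNA polymerase transcribed each design on Illumina sequencing-chip clusters. The clusters were titrated with SNAP-549-labelled MS2 coat protein, starting at 0.7 or 1.5 nM and doubling up to 3 µM, first without ligand and then with constant ligand, in 100 mM Tris-HCl pH 7.5, 80 mM KCl, 4 mM MgCl2, BSA, DTT, yeast tRNA and Tween-20. Green signal was normalised to red-channel RNA signal and to the control-cluster median Fmax. The apparent Kd is the median of filtered binding-curve fits made for each cluster.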

[1] = designed as: OFF switch for flavin mononucleotide, no ligand
[2] = ligand present: flavin mononucleotide, designed as: OFF switch for flavin mononucleotide
[3] = designed as: ON switch for flavin mononucleotide, no ligand
[4] = ligand present: flavin mononucleotide, designed as: ON switch for flavin mononucleotide

Sequence | apparent Kd [1] [nM] | apparent Kd [2] [nM] | apparent Kd [3] [nM] | apparent Kd [4] [nM]
GGAAAACAUGAGGAUCACCCAUGUGAGGAUAUCGAUGUCCAAAAAGAAGUGCGGGACUCGAGAAGGCACUUGGA | 52.7 | 37.5 |  | 
CUGACAGCGCAGAAGGGAGAUCCUACAUGAGGAUCACCCAUGUGGGCUCUCAGGAUAUGCACGUGUAUACCGAAAGUGGUAUUG |  |  | 13.4 | 5.99
GGAAAACAUGAGGAUCACCCAUGUGAGGAUAUCGAUGUCCAGGGCCUGGUGCGGGACUCGAGAAGGCACUGGGA | 62.9 | 126 |  | 
CACCGGCCCUAUGUGUUCUAGACAUGAGGAUCACCCAUGUAUAGAAGGGUCUUCGCGAAACGCAGACAGGAUAUGUACAGGAGU | 6.31 | 9.26 |  | 
AAGGUGUUAGGAUAUCGAAGGUUGUGGCAGGCGGGAAUUUGCGAGAAGGAACAUGAGGAUCACCCAUGUAAAAU | 24.4 | 25.8 |  | 
CUCUCUGAUCGAGGAUAUCGAGCUUCCGCCCUUCGAGAAGGCGACAUGAGGAUCACCCAUGUAAGGAGGACACUCACUCACACG | 26.4 | 22.5 |  | 
GCGCGCGCCGCAGGAUAUGGUUUGUUCGUUGAACCAGAAGGGCGACAUGAGGAUCACCCAUGUACAUGAGGAUCACCCAUGUGC | 59.2 | 51 |  | 
AAUUCACAUGAGGAUCACCCAUGUCAGGAUAUGGUUUUAUUUUUUUCUUUUCUUGAUUCCAGAAGGGACAGCUA | 108 | 59.2 |  | 
AGUACCAUGUAGAAGGGAUAUCUCAAAGAGAUAUCAGGAUAUACAUGAGGAUCACCCAUGUAAAUGUACUCCAGGAAACUGGAA | 19.8 | 55.3 |  | 
CGAUCGUGUAGAGGAUAUGUUAAACAUGAGGAUCACCCAUGUAAGGUAGAAAUUUUUAUUAACAUACAGAAGGCUACACGAUCG | 8.08 | 5.66 |  | 
GAGUCACUAUUAGAACCGAUACGAACAUGAGGAUCACCCAUGUAGGAUAUGCUAAAAGUUGUGUUGCAGAAGGACAUUUAUCGC | 9.81 | 9.06 |  | 
CGCUAGUCAGGAUAUACGAACAUGUCAAAAGACGUGAAGGGACAUGAGGAUCACCCAUGUAGAAGGGACUAGCA | 35.7 | 114 |  | 
GGCGGGAAUGAGAAGGGUCACAUGAGGAUCACCCAUGUGCUCUUCGCCGUGACAGGAUAUCAUCGCCGCCAGGUUAGAUUUUUG | 7.83 | 30.9 |  | 
GCCUCACAUGAGGAUCACCCAUGUCAGGAUAUCUAACGCGAGGUGCAGGCACUUCGUGAGAGAAGGGACGUCAA | 20.3 | 34.4 |  | 
CUCUUGUCAGGAUAUUAUGGACGAUAGCAGGACUACGUCAGUGAGAAGGGACAUGAGGAUCACCCAUGUAAAAU | 82 | 67.2 |  | 
UGGUACUAGGGAGGAUAUGGGAAGAUACAUGAGGAUCACCCAUGUUUAAGAAUGCCGAGAGGCAACUAGAAGGACCUAGUACCU |  |  | 896 | 63.6
GCACGGCAUGUAGGAUAUGCAUAGCAUUGCUAUGCAGAAGGACAUGAGGAUCACCCAUGUAUGUAUUCCAUACAAUUCCCGUGC | 5.86 | 12 |  | 
AAUAACAGAGGAUAUACUAUUUUAUGUGUUUAUUGUUUUGAACAUGAGGAUCACCCAUGUAGAAGGCUGAGUAA | 30.2 | 38 |  | 
UUUAUACAUGAGGAUCACCCAUGUUAGGAUAUGGCUUUAAUGCCGCCGUCAUUAUCCGCCAGAAGGGACGUGUC | 32.2 | 30.4 |  | 
CGUGUCAUCGAGAAGGCCUCAACAUGAGGAUCACCCAUGUUGUAAUAUGGGAGGAUAUCGAUGAUACAGCUACGUUUCGUAGCA |  |  | 21.1 | 6.03
